# STAT1 blocker: reduces IFN-gamma driven STAT1 reporter signal; NIH 3T3 STAT1-luciferase reporter, luminescence; inhibition, % at 5.5 µM; 200,000 compounds, 0.35% hits; AID 920;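 active = inhibition above a set limit, the mean inhibition across all tested compounds plus 3 SD, cut at about 34% in these data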;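 also: 0% = IFN-gamma with DMSO and 100% = IFN-gamma with 300 µM nifuroxazide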
# STAT1 activator: STAT1 signaling activation | activation (% of control), % at 5.5 µM | 200,000 compounds, 2.6% hits | NIH 3T3 STAT1-luciferase reporter, IFN-gamma, luminescence; 100% = IFN-gamma alone, no compound | AID 932;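 active = activation above the screen-wide mean activation plus 3 SD, cut at about 130% in these data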;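 also: raw ratio to IFN-gamma control signal so 100% means no change and 0% no light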
# NF-kB neuron act: compounds increasing NF-kB expression in human neuronal cells | NF-kB reporter expression; hits give high values | fold change at 12.5 µM | 190,000 compounds, 1.6% hits | AID 1239; in the data active = fold change above about 3.3
# STAT3 activator: increases IL-6 driven STAT3 reporter signal. U3A cells, IL-6 STAT3-luciferase reporter, luminescence; 100% = signal with IL-6 EC80 alone. activation (% of control), % at 5.6 µM. 190,000 compounds, 0.91% hits. AID 871;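 active = activation above the screen-wide mean of compound activation plus 3 SD, cut at about 130% in these data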;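 also: 0% = background luminescence of wells with medium and substrate only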
#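 System – human U3A cells carrying STAT3-luciferase construct · Probe or stimulus – Interleukin-6, 33 ng/mL · Schedule – compound 1 h, then IL-6 6 h at 37 °C · Signal – luminescence from STAT3-driven luciferase reporter · Evaluation – percent of IL-6-only median luminescence · Benchmarks – IL-6-only high control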
# STAT3 inh: inhibitors of IL-6 induced STAT3 signaling | U3A cells, IL-6 STAT3-luciferase reporter, luminescence; host cell line lacks STAT1 | inhibition, % at 5.5 µM | 190,000 compounds, 0.89% hits | AID 862;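 active = inhibition above the mean inhibition across all screened compounds plus 3 SD, cut at about 44% in these data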;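 also: 0% = DMSO only wells and 100% = 100 µM nifuroxazide control wells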
# APP 5'UTR act: activates APP 5'UTR luciferase reporter; activation, % at 2 µM; AID 1276; 190,000 compounds, 1% hits; SH-SY5Y APP 5'UTR luciferase reporter, luminescence; zero percent = DMSO vehicle wells;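 active = activation above a set limit, based on mean plus 3 SD of controls, cut at about 140% in these data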
# STAT1 activ conf: STAT1 activation, confirmation assay. shares compounds with STAT1 activator. NIH 3T3 STAT1-luciferase reporter, IFN-gamma potentiation, luminescence; 100% = IFN-gamma EC80 alone, no compound. activation (% of control), % at 5.7 µM. 1,200 compounds, 97% hits. AID 1262;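 active = activation above a set limit carried over from the earlier primary STAT1 screen, cut at about 140% in these data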;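 also: simple ratio to median IFN-gamma plus DMSO wells so 0% means no light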
# NFkB act: counter-screen for STAT1 activators: NF-kappaB activation | shares compounds with STAT1 activator | HEK293T NF-kB luciferase reporter, TNF-alpha stimulated, luminescence; 100% = TNF-alpha with vehicle only | activation (% of control), % at 5.7 µM | 1,200 compounds, 43% hits | AID 1306;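 active = activation above the mean of solvent-only control wells plus 3 SD, set per campaign, cut at about 130% in these data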;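 also: TNF-alpha given at a submaximal dose yielding about 80% of full reporter signal; values are well signal over median control so 100% means no change and 0% no light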
# STAT3 act 2: activates human STAT3, counter-screen to STAT1 activators; shares compounds with STAT1 activator; activation (% of control), % at 5.7 µM; U3A cells STAT3-luciferase reporter, IL-6, luminescence; cells lack STAT1; 100 = IL-6 alone, no compound effect; AID 1316; 1,200 compounds, 46% hits;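 active = activation above the solvent-only control well mean plus 3 SD, set per plate batch, cut at about 110% in these data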;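 also: 0% = no luminescence and 100% = median IL-6 plus DMSO wells; higher means more STAT3 reporter activation so hits are non-selective activators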
# Numbers without * were called inactive; . = not tested or not shown. This is a sample that favours compounds with a hit; in the whole collection about 4.9% have one here.
SMILES,STAT1 blocker,STAT1 activator,NF-kB neuron act,STAT3 activator,STAT3 inh,APP 5'UTR act,STAT1 activ conf,NFkB act,STAT3 act 2
O=C(Cc1cccc2ccccc12)N/N=C/c1ccc(Sc2cccc3cccnc23)o1,3.3,96.9,0.7,97.0,10.9,-54.4,.,.,.
Cc1ccc(-c2nc3cc(N)ccc3o2)c(C)c1,-59.5,154.1*,4.92*,67.9,40.1,41.7,232.8*,111.9,95.9
O=C1C(c2cc(=O)c3ccccc3[nH]2)=C(O)c2ccccc21,-101.7,190.7*,7.02*,94.7,8.4,144.1*,193.5*,125.5,118.4*
O=C(CN1C(=O)NC2(CCCCC2)C1=O)NCc1ccc2c(c1)OCO2,-0.9,100.2,0.99,99.2,3.3,33.2,.,.,.
CCOC(=O)C1=C(O)/C(=C/c2ccc(C)o2)SC1=NC(=O)c1ccccc1C,1.9,97.9,.,86.0,19.8,-15.5,.,.,.
CC(=O)N=c1sc2ccccc2n1C,4.3,96.0,1.39,89.9,15.5,1.9,.,.,.
CCOC(=O)C(C(=O)OCC)C(C[N+](=O)[O-])c1ccccc1 (stereo not drawn),-7.8,106.6,1.15,105.3,-4.0,2.7,.,.,.
Cn1c(Cc2ccccc2)nnc1SCc1ccc(C(=O)O)cc1,13.7,87.9,1.42,100.7,3.8,0.5,.,.,.
O=C(NCc1ccccc1)c1c[nH]c2cc3c(cc2c1=O)OCCO3,-83.9,177.6*,3.51*,115.4,-14.4,88.7,189.7*,140.3*,126.5*
O=C(O)c1c2c(nc3ccc(S(=O)(=O)N4CCC(C(=O)NC5CCCCCC5)CC4)cc13)CCCC2,-2.4,101.3,1.01,92.0,15.6,-3.3,.,.,.
CC(=O)Nc1cccc(-c2csc(Nc3ccc(Cl)cn3)n2)c1,-108.4,201.6*,6.51*,95.8,5.0,182.2*,248.7*,161.2*,101.8
COc1cc(C(=O)Oc2ccccc2/C=N/NC(=O)c2ccc(C)c(Cl)c2)cc(OC)c1OC,-0.7,100.7,0.92,93.4,3.9,-50.4,.,.,.
COc1ncccc1-c1nnn(-c2ccc(F)cc2)n1,-57.5,155.3*,3.76*,.,.,105.8,193.8*,131.9,112.5*
Cc1cs/c(=N/C(=S)Nc2ccccc2)n1C,-86.5,178.2*,4.01*,93.9,10.5,132.9,204.2*,132.6,106.9
O=C1C2=C(C(c3ccccc3)=NCCN2)C(c2cccc([N+](=O)[O-])c2)N1c1ccccc1 (stereo not drawn),-1.8,99.9,.,96.8,8.7,-2.5,.,.,.
Cc1cccc(N=C/C(C(=O)C(F)(F)F)=C(\O)c2ccco2)c1,-69.8,163.3*,4.8*,98.6,6.8,128.5,172.9*,132.4,122.6*
Nc1nonc1-c1noc(COc2ccccc2Cl)n1,-71.6,165.7*,8.77*,85.7,19.1,187.1*,218.9*,139.1*,115.9*
O=C(COc1ccc([N+](=O)[O-])cc1)Nc1ccc(C(=O)Nc2ccccc2C(=O)O)cc1,3.2,95.6,1.23,92.9,12.5,0.3,.,.,.
CCN(CC)c1ccc(C(=O)Nc2ccccc2)cc1[N+](=O)[O-],-67.8,159.9*,1.55,96.3,8.7,98.0,163.1*,129.1,97.1
Nc1ccc2oc(-c3ccccc3Cl)nc2c1,-56.4,151.4*,2.4,68.2,34.1,9.6,202.8*,103.3,90.2
Nc1ccc(Nc2nc(-c3cccs3)cs2)cc1,-65.9,159.9*,1.74,93.7,9.2,311.4*,167.6*,141.9*,102.3
Cc1ccc(CNC(=O)Cn2c([N+](=O)[O-])cnc2C)cc1,-0.9,100.8,1.19,107.2,1.9,0.5,.,.,.
O=Cc1cn(-c2ccccc2)nc1-c1ccc2c(c1)OCCO2,-75.2,159.6*,6.9*,107.5,-7.6,140.0*,193.4*,133.7*,109.5
Cc1ccc(NC(=O)c2c(C)nc3ccccn23)cc1C,-59.3,154.4*,3.79*,91.8,12.1,168.4*,190.7*,139.4*,97.3
COc1ccc(-c2nc(CCNC(=O)c3cccs3)cs2)cc1,7.6,93.1,0.94,78.0,34.0,-6.4,.,.,.
SMILES,STAT1 blocker,STAT1 activator,NF-kB neuron act,STAT3 activator,STAT3 inh,APP 5'UTR act,STAT1 activ conf,NFkB act,STAT3 act 2
CCn1c(O)c(C=Nc2ccccc2)sc1=S,-84.3,175.8*,3.37*,100.2,11.2,191.3*,205.8*,139.3*,110.6*
Nc1nn(-c2ccccc2)c(N)c1N=Nc1ccc2c(c1)OCO2,-85.0,178.4*,7.51*,98.7,2.9,91.8,253.3*,135.2*,111.9*
Cc1ccc(OCC(=O)N2CCCc3ccccc32)cc1,-9.7,109.0,1.33,94.5,8.6,29.6,.,.,.
CC(=O)c1cccc(NC(=S)NC(=O)c2cccc(C)c2)c1,-63.9,157.0*,3.68*,101.1,-1.4,102.1,177.5*,126.5,104.7
CC(=O)Nc1ccc(Oc2ccc(-c3noc(C)n3)cc2)cc1,-0.5,105.9,1.22,100.1,0.0,4.4,.,.,.
Cc1ccc(N=C/C(C(=O)C(F)(F)F)=C(\O)c2ccco2)cc1Cl,-92.5,182.7*,6.07*,100.3,1.9,135.7*,221.2*,124.9,143.9*
Cc1noc(C)c1C(=O)Nc1sc(C)c(-c2ccccc2)c1C#N,2.3,100.0,0.48,98.2,3.6,-5.3,.,.,.
O=C(NCCc1ccccc1)c1n[nH]c2ccccc12,-74.4,164.3*,3.35*,93.1,13.2,88.0,183.9*,129.8,103.5
Cc1ccsc1/C=N/NC(=O)Nc1ccccc1,-80.3,172.4*,3.96*,97.2,14.4,147.1*,191.7*,130.2,97.9
CNC(=O)c1c(Cl)cnn1-c1ccc(C)cc1,-70.5,161.1*,2.3,102.3,2.5,109.2,164.4*,138.1*,114.4*
COc1ccc(C2CC(=O)Oc3c2c(=O)n(C)c2ccccc32)c(OC)c1OC (stereo not drawn),3.9,96.5,0.9,101.1,7.2,0.2,.,.,.
CC/C(=N\N=C1\SC(C)C(=O)N1Cc1ccco1)c1ccccc1 (stereo not drawn),-10.1,109.1,1.88,107.9,-6.6,-8.1,.,.,.
N/C(=N\OC(=O)c1ccccc1Cl)c1ccncc1,-67.2,162.3*,.,92.1,14.8,94.1,154.9*,115.8,99.0
c1cncc(CSc2ccc(-c3ccc4c(c3)OCO4)nn2)c1,-33.0,127.9,2.48,88.3,19.3,62.5,.,.,.
